Measurements as given in ChEMBL document CHEMBL3351267, “Curcuminoid derivatives enhance telomerase activity in an in vitro TRAP assay” (Bioorg Med Chem Lett, 2014).
Activity calls are given as the source filed them. The rule behind the calls is not given here.

Columns and labels:
[1] = molecular target: Telomerase reverse transcriptase (Homo sapiens) (UniProt O14746); assay: Activation of human telomerase activity expressed in HEK293T cells incubated for 30 mins by modified TRAP assay; type: cell-based; settings: HEK-293T
How it was run: (§1)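 Telomerase came from crude lysate of HEK293T cells transfected with hTERT and hTR plasmids. MTS primer and compound were incubated in telomerase reaction buffer at 30 °C for 30 min, then removed by two phenol–chloroform extractions. Products were ethanol-precipitated, PCR-amplified with FAM-tagged primer, run on 8% non-denaturing acrylamide and phosphorimaged. Accumulated product intensity was averaged over three independent experiments.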

[2] = molecular target: Telomerase reverse transcriptase (Homo sapiens) (UniProt O14746); assay: Activation of human telomerase activity expressed in HEK293T cells at 60 uM incubated for 30 mins by modified TRAP assay; type: cell-based; settings: HEK-293T; how it was run: as §1
[3] = molecular target: Telomerase reverse transcriptase (Homo sapiens) (UniProt O14746); assay: Activation of human telomerase activity expressed in HEK293T cells at 20 to 60 uM incubated for 30 mins by modified TRAP assay; type: cell-based; settings: HEK-293T; how it was run: as §1
[4] = molecular target: Telomerase reverse transcriptase (Homo sapiens) (UniProt O14746); assay: Activation of human telomerase activity expressed in HEK293T cells assessed as increase in telomer products intensity incubated for 30 mins by modified TRAP assay; type: cell-based; settings: HEK-293T; how it was run: as §1
[5] = molecular target: Telomerase reverse transcriptase (Homo sapiens) (UniProt O14746); assay: Activation of human telomerase activity expressed in HEK293T cells assessed as increase in telomer products length incubated for 30 mins by modified TRAP assay; type: cell-based; settings: HEK-293T; how it was run: as §1
[6] = molecular target: Telomerase reverse transcriptase (Homo sapiens) (UniProt O14746); assay: Activation of human telomerase activity expressed in HEK293T cells incubated for 30 mins by modified TRAP assay and phosphorimage analysis; type: cell-based; settings: HEK-293T; how it was run: as §1
[7] = molecular target: Telomerase reverse transcriptase (Homo sapiens) (UniProt O14746); assay: Activation of human telomerase activity expressed in HEK293T cells at 60 uM incubated for 30 mins by modified TRAP assay and phosphorimage analysis; type: cell-based; settings: HEK-293T; how it was run: as §1
[8] = molecular target: Telomerase reverse transcriptase (Homo sapiens) (UniProt O14746); assay: Activation of human telomerase activity expressed in HEK293T cells assessed as increase in telomer products length at 40 uM by modified TRAP assay and phosphorimage analysis; type: cell-based; settings: HEK-293T, TDE = time-dependent effect
How it was run: (§2)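 This was a time course at 40 µM compound, with the compound-free set run in parallel. The telomerase source was lysate of HEK293T cells transfected with hTERT/hTR. Reactions ran at 30 °C, and 100 µl was withdrawn at set times and heat-stopped at 95 °C for 10 min. Products were purified, PCR-amplified with FAM primer, and separated on 8% non-denaturing gel with phosphorimaging. Intensities came from three independent experiments.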

[9] = molecular target: Telomerase reverse transcriptase (Homo sapiens) (UniProt O14746); assay: Activation of human telomerase activity expressed in HEK293T cells assessed as increase in telomer products intensity at 40 uM by modified TRAP assay and phosphorimage analysis; type: cell-based; settings: HEK-293T, TDE = time-dependent effect; how it was run: as §2
Thermus aquaticus = assay: Inhibition of Thermus aquaticus DNA polymerase at 5 uM

Telomerase reverse transcriptase (Homo sapiens), sequence (O14746 whole entry): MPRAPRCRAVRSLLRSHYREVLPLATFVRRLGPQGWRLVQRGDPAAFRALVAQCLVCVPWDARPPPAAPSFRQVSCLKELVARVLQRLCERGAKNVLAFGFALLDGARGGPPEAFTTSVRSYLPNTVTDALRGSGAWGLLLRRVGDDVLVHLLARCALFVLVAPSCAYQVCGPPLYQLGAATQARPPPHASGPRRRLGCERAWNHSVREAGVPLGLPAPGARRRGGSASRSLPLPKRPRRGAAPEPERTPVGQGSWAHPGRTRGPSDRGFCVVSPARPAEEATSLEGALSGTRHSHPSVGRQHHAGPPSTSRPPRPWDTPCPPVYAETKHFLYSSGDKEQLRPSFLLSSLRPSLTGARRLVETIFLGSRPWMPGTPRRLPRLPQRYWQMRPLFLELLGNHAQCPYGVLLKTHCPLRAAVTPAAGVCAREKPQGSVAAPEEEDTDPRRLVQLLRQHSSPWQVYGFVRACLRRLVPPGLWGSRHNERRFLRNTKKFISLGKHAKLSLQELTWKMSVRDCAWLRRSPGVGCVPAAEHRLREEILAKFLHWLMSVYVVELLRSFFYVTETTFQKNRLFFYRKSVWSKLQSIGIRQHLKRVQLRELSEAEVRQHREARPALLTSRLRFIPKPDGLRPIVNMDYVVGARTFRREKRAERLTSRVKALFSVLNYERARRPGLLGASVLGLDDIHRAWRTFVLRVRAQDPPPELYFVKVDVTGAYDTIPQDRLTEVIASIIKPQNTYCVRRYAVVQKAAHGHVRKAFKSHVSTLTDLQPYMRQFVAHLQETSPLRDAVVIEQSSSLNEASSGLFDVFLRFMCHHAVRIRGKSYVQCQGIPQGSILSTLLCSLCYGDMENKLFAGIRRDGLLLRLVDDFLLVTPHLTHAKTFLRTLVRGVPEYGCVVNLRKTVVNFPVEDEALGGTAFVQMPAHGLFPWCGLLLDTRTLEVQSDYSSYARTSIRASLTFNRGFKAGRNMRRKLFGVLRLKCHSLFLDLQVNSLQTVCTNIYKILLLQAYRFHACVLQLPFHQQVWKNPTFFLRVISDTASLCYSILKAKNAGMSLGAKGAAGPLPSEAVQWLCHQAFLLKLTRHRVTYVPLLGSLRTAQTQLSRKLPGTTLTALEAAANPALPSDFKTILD

COc1cc(CCC(O)CC(O)CCc2ccc(O)c(OC)c2)ccc1O (stereo not given) was tested, and the Activity [1] was “inactive”.

With COc1cc(/C=C/c2cc(/C=C/c3ccc(OCCCCC[n+]4ccccc4)c(OC)c3)on2)ccc1OCCCCC[n+]1ccccc1 the fold change (FC) [2] was 3.

For COc1cc(/C=C/C(=O)CC(=O)/C=C/c2ccc(OCCCCC[n+]3ccccc3)c(OC)c2)ccc1O, the fold change (FC) [2] was 3.

In the case of COc1cc(CCC(=O)CC(=O)CCc2ccc(O)c(OC)c2)ccc1O, the Activity [1] is reported as “inactive”.

For COc1cc(/C=C/C(O)=C/C(=O)/C=C/c2ccc(O)cc2)ccc1O, the Activity [1] was “inactive”.

With COc1cc(CC/C=C/C(=O)CCc2ccc(OCCCCC[n+]3ccccc3)c(OC)c2)ccc1OCCCCC[n+]1ccccc1 the Activity [3] was “inactive”.

In the case of O=C(/C=C/c1ccc(O)cc1)CC(=O)/C=C/c1ccc(O)cc1, the Activity [1] is reported as “inactive”.

Work on COc1cc(/C=C/C(=O)CC(=O)/C=C/c2ccc(O)cc2)ccc1OCCCCC[n+]1ccccc1 yielded a fold change (FC) [2] of 3.

In the case of COc1cc(/C=C/C(=O)CC(=O)/C=C/c2ccc(OCCCCC[n+]3ccccc3)cc2)ccc1O, the fold change (FC) [2] is reported as 3.

In the case of COc1cc(/C=C/C(=O)CC(=O)/C=C/c2ccc(OCCCCC[n+]3ccccc3)c(OC)c2)ccc1OCCCCC[n+]1ccccc1, the Activity [1] is reported as “Dose-dependent effect”, the Activity [4] is reported as “Dose-dependent effect” and the Activity [5] is reported as “Dose-dependent effect”. For the same molecule, the Activity [6] was “Dose-dependent effect”, the fold change (FC) [7] was under 5 and the Activity [8] was “tde”. For the same molecule, the Activity [9] was “tde”, the inhibition (Thermus aquaticus) was “Active” and the fold change (FC) [2] was 5.

In the case of COc1cc(/C=C/C(=O)CC(=O)/C=C/c2ccc(OCCO)c(OC)c2)ccc1OCCO, the Activity [1] is reported as “inactive”.

In the case of COc1cc(/C=C/C(=O)CC(=O)/C=C/c2ccc(O)c(OC)c2)ccc1O, the Activity [1] is reported as “inactive”.
